# According to ChEMBL document CHEMBL2406994, “Novel triple reuptake inhibitors with low risk of CAD associated liabilities: design, synthesis and biological activities of 4-[(1S)-1-(3,4-dichlorophenyl)-2-methoxyethyl]piperidine and related compounds” (Bioorg Med Chem, 2013):
# Activity calls are given as the source filed them. The rule behind the calls is not given here.
# How the values were obtained:
# Mus musculus [1] = test: Antidepressant activity in ICR mouse assessed as DA level at 10 mg/kg, po after 120 mins by microdialysis relative to control; format: functional
# Outline: (§1)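 Male 6-week-old ICR mice; probe implanted stereotaxically into medial prefrontal cortex under pentobarbital, 1 day recovery. Perfusion with Ringer at 2 µL/min; after ≥120 min stabilisation, dialysate collected every 20 min. Baseline from mean of three stable samples. Drug in water given orally at 10 mL/kg; collection continued 120 min. 5-HT, NE and DA measured by HPLC with electrochemical detection.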
# hERG (KCNH2) = hERG (KCNH2) (Homo sapiens, UniProt Q12809); test: Inhibition of human ERG channel at 10 uM by ionworks assay relative to control
# Chain of hERG (KCNH2) (Q12809 whole entry): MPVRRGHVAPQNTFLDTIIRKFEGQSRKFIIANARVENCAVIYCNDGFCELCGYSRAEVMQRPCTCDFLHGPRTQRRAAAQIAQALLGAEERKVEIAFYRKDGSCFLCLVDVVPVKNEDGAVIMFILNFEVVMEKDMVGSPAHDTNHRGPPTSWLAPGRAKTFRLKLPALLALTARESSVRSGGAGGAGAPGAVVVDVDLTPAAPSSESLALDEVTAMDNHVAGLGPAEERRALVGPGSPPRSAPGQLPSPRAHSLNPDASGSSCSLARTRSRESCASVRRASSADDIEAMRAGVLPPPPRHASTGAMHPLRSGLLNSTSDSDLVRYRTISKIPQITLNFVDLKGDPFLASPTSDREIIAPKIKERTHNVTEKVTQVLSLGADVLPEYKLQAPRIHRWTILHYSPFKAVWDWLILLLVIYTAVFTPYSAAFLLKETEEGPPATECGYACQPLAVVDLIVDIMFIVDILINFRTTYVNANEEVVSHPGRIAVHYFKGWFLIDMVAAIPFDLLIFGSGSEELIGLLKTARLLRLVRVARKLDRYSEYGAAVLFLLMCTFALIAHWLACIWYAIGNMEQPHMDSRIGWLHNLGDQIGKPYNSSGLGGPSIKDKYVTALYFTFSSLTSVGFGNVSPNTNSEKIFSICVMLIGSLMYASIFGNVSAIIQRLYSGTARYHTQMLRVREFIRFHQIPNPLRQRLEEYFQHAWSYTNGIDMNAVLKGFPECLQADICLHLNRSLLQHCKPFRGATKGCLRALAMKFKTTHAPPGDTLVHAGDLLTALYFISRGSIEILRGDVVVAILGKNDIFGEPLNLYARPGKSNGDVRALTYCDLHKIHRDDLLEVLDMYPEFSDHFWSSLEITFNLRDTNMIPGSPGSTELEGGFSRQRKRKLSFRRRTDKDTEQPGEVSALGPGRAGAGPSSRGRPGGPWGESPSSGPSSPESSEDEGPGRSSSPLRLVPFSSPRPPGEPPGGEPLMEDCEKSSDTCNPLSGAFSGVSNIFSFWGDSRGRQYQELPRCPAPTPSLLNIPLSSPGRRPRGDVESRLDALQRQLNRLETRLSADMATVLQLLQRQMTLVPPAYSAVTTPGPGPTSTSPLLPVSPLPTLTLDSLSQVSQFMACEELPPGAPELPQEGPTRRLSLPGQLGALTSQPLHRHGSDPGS
# Outline: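 hERG current measured on IonWorks Quattro with test compound at 10 µM. Expressed as % inhibition.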
# Mus musculus [2] = test: Antidepressant activity in ICR mouse assessed as 5-HT level at 10 mg/kg, po after 120 mins by microdialysis relative to control; format: functional; outline: as §1
# CYP2D6 = CYP2D6 (Homo sapiens, UniProt P10635); test: Inhibition of CYP2D6 (unknown origin) assessed as 1'-hydroxybufuralol production at 10 uM after 20 mins by LC/MS/MS analysis relative to control; format: ADME; conditions: probe bufuralol (measured as 1'-hydroxybufuralol production)
# Chain of CYP2D6 (P10635 whole entry): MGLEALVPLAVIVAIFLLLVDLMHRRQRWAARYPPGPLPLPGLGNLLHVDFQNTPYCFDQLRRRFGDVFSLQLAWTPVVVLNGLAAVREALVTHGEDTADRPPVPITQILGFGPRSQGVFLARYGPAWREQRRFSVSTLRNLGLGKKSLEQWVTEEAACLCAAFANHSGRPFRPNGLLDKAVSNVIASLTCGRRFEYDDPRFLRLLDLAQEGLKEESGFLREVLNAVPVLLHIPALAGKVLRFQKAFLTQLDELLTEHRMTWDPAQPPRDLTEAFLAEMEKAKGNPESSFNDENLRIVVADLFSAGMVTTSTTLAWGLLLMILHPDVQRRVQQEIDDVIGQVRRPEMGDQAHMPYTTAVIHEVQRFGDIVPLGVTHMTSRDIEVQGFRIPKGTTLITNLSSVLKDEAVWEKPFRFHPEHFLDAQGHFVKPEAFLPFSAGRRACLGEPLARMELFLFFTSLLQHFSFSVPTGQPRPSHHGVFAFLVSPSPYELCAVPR
# Outline: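 10 µmol/L bufuralol incubated with 2 nmol/L CYP2D6 from insect cells expressing the enzyme, with 10 µmol/L test compound, for 20 min at 37 °C. 1'-hydroxybufuralol quantified by LC/MS/MS. Expressed as % inhibition.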
# [3] = target: Sodium-dependent dopamine transporter (Homo sapiens, UniProt Q01959); test: Displacement of [3H]-dopamine from human DAT expressed in CHO cells by TopCounting analysis; format: cell-based
# Chain of Sodium-dependent dopamine transporter (Q01959 whole entry): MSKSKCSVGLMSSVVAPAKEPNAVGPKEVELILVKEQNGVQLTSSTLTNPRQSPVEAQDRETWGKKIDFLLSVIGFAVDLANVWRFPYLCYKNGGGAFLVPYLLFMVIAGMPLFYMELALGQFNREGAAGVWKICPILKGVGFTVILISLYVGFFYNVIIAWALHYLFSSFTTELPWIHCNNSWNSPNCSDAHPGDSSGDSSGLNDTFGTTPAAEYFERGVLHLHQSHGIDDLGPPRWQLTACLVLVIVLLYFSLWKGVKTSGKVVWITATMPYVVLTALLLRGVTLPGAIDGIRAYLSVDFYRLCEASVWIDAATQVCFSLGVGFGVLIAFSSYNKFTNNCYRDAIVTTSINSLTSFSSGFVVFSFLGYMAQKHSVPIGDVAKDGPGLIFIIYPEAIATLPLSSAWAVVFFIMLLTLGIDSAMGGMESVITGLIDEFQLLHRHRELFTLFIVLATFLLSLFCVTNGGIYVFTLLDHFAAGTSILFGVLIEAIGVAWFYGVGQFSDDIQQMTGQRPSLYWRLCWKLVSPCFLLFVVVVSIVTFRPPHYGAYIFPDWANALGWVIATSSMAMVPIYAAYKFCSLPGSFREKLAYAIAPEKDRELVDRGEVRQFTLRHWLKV
# Outline: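 CHO cells stably expressing human DAT, plated overnight at 3 × 10⁵ cells/mL in HEPES-buffered saline with 0.5% BSA. Compound added, then [³H]-dopamine (200 nM diluted stock) with cold dopamine. Uptake for 60 min, two PBS washes, scintillation counting. Activity relative to 100 µM nomifensine as 100%. IC50 and 95% CI from n = 2.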
# Mus musculus [4] = test: Antidepressant activity in orally dosed ICR mouse after 60 mins by tail suspension test; format: functional; conditions: po, 1 h, read-out: MED
# Outline: (§2)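 Male 7-week-old ICR mice, n = 11/group. Drug or vehicle (distilled water) given orally at 10 mL/kg; test run 60 min later. Mice hung by the tail from a strain-gauge hook, and immobility scored from load variation over a 10 min test. Average immobility ratio (%) per group; significance by parametric Williams' test, P < .025.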
# Mus musculus [5] = test: Antidepressant activity in po dosed ICR mouse assessed as immobility rate after 60 mins by tail suspension test; format: functional, organism-based; outline: as §2
# Mus musculus [6] = test: Antidepressant activity in ICR mouse assessed as reduction in immobility rate at 10 mg/kg, po after 60 mins by tail suspension test; format: functional, organism-based; design: dose 10 mg/kg; outline: as §2
# Mus musculus [7] = test: Ex vivo receptor occupancy of DAT in po dosed ICR mouse after 1 hr in presence of [3H]-WIN35428; format: functional, organism-based
# Outline: (§3)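 Oral dosing in mice; 1 h later, frontal cortex and striatum dissected. Unwashed homogenate incubated with [³H]-citalopram (25 nM, SERT), [³H]-nisoxetine (25 nM, NET) or [³H]-WIN35428 (50 nM, DAT). Occupancy taken as percent inhibition of specific binding.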
# [8] = target: Sodium-dependent serotonin transporter (Homo sapiens, UniProt P31645); test: Displacement of [3H]-hydroxytryptamine from human SERT expressed in CHO cells by TopCounting analysis; format: cell-based
# Chain of Sodium-dependent serotonin transporter (P31645 whole entry): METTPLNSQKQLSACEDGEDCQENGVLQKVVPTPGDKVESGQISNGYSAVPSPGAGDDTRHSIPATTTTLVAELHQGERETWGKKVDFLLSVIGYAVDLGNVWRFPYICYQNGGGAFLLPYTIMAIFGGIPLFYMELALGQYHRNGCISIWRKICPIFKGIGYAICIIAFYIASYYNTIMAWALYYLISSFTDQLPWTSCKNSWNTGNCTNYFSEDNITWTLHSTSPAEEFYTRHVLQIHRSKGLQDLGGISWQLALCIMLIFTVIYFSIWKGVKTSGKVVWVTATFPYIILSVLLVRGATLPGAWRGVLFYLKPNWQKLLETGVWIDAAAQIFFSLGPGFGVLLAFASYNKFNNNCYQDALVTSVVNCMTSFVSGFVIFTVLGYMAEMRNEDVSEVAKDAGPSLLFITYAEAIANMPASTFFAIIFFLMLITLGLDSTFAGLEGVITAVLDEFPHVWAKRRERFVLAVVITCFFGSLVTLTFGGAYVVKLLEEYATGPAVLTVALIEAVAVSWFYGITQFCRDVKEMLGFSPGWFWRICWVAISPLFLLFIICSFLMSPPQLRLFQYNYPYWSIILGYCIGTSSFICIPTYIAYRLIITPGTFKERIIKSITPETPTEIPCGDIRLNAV
# Outline: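 CHO cells stably expressing human SERT, plated overnight at 3 × 10⁵ cells/mL in HEPES-buffered saline with 0.5% BSA. Compound added, then [³H]-5-HT (200 nM diluted stock). Uptake stopped at 20 min with two PBS washes, then scintillation counting. Activity relative to 10 µM paroxetine.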
# Mus musculus [9] = test: Antidepressant activity in ICR mouse assessed as NE level at 10 mg/kg, po after 120 mins by microdialysis relative to control; format: functional; outline: as §1
# Mus musculus [10] = test: Ex vivo receptor occupancy of NET in po dosed ICR mouse after 1 hr in presence of [3H]-nisoxetine; format: functional, organism-based; outline: as §3
# [11] = target: Sodium-dependent noradrenaline transporter (Homo sapiens, UniProt P23975); test: Displacement of [3H]-norepinephrine from human NET expressed in CHO cells by TopCounting analysis; format: cell-based
# Chain of Sodium-dependent noradrenaline transporter (P23975 whole entry): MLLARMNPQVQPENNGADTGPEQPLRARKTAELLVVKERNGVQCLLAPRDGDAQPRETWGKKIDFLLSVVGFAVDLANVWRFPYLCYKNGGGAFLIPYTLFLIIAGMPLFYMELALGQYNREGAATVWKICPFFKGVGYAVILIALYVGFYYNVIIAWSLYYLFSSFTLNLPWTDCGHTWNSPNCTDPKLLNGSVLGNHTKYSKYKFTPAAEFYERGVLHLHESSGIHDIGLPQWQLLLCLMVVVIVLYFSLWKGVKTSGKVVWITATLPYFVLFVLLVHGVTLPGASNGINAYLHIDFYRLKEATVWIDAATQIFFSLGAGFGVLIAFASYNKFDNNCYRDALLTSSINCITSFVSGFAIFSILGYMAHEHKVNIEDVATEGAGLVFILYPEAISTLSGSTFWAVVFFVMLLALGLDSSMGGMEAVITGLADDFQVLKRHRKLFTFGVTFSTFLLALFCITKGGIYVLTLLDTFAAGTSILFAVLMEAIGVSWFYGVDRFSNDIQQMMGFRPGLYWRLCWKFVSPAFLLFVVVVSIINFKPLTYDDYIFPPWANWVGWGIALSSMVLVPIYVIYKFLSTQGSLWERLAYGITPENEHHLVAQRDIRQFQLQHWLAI
# Outline: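 CHO cells stably expressing human NET, plated overnight at 3 × 10⁵ cells/mL in HEPES-buffered saline with 0.5% BSA. Compound added, then [³H]-norepinephrine (200 nM diluted stock). Uptake stopped at 45 min with two PBS washes, then scintillation counting. IC50 and 95% CI from n = 2.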
# Mus musculus [12] = test: Ex vivo receptor occupancy of SERT in po dosed ICR mouse after 1 hr in presence of [3H]-citalopram; format: functional, organism-based; outline: as §3
SMILES,Activity (Mus musculus [1]) [%],inhibition at 10 µM (hERG (KCNH2)) [%],Activity (Mus musculus [2]) [%],"inhibition at 20 min, 10 µM (CYP2D6) [%]",IC50 [3] [nM],minimal effective dose (Mus musculus [4]) [mg/kg],Activity (Mus musculus [5]),Activity (Mus musculus [6]),Activity (Mus musculus [7]),IC50 [8] [nM],Activity (Mus musculus [9]) [%],Activity (Mus musculus [10]),IC50 [11] [nM],Activity (Mus musculus [12])
COC[C@H](c1ccc(Cl)c(Cl)c1)C1CCNCC1.Cl,270,48,180,14,180,10,Dose-dependent effect,Active,Dose-dependent effect,130,400,Dose-dependent effect,15,Dose-dependent effect
COC[C@@H](c1ccc(Cl)c(Cl)c1)C1CCNCC1.Cl,–,46,–,13,470,10,–,–,–,5.7,–,–,21,–
CSCC(c1ccc(Cl)c(Cl)c1)C1CCNCC1.Cl (racemic),–,73,–,32,79,30,–,–,–,9.1,–,–,9.3,–
CCSCC(c1ccc(Cl)c(Cl)c1)C1CCNCC1 (racemic),–,94,–,55,72,–,–,–,–,9.2,–,–,8.7,–
CS(=O)(=O)CC(c1ccc(Cl)c(Cl)c1)C1CCNCC1 (racemic),–,9,–,3.9,2200,–,–,–,–,340,–,–,200,–
COC(=O)C(c1ccc(Cl)c(Cl)c1)C1CCNCC1 (racemic),–,56,–,13,220,–,–,–,–,5.2,–,–,18,–
CCOC(=O)C(c1ccc(Cl)c(Cl)c1)C1CCNCC1 (racemic),–,110,–,38,97,–,–,–,–,9.3,–,–,12,–
CC(=O)C(c1ccc(Cl)c(Cl)c1)C1CCNCC1.Cl (racemic),–,40,–,11,180,30,–,–,–,21,–,–,44,–
CCC(=O)C(c1ccc(Cl)c(Cl)c1)C1CCNCC1 (racemic),–,51,–,6.1,100,–,–,–,–,18,–,–,28,–
CCCC(=O)C(c1ccc(Cl)c(Cl)c1)C1CCNCC1 (racemic),–,72,–,20,26,–,–,–,–,37,–,–,22,–
COCC(c1ccc2ccccc2c1)C1CCNCC1 (racemic),–,38,–,22,1100,–,–,–,–,2.1,–,–,36,–
COCC(c1cccc(Cl)c1)C1CCNCC1 (racemic),–,23,–,2,2600,–,–,–,–,180,–,–,98,–
COCC(c1ccc(Cl)cc1)C1CCNCC1 (racemic),–,22,–,-2.8,1700,–,–,–,–,120,–,–,130,–
COCC(c1ccc(F)c(Cl)c1)C1CCNCC1 (racemic),–,24,–,-18,580,–,–,–,–,32,–,–,70,–
CC(c1ccc(Cl)c(Cl)c1)C1CCNCC1.Cl (racemic),–,72,–,27,160,3,–,–,–,12,–,–,25,–
OCC(c1ccc(Cl)c(Cl)c1)C1CCNCC1 (racemic),–,12,–,-1.5,2400,–,–,–,–,79,–,–,110,–
COCC(c1ccc(Cl)c(Cl)c1)C1CCNCC1.Cl (racemic),–,42,–,5.7,190,3,–,–,–,11,–,–,14,–
CCOCC(c1ccc(Cl)c(Cl)c1)C1CCNCC1.Cl (racemic),–,89,–,44,170,3,–,–,–,16,–,–,28,–
